Measured values from different studies.
Compare with care: the assays were run in different laboratories.

Structure (SMILES) | test | test system | setting | endpoint | result
Nc1ncn([C@H]2C[C@H](O)[C@@H](CO)O2)c(=O)n1 |  | female C57BL/6 mouse, plasma | intravenous, 0.4 mg/kg | AUC(0-t) | 182 ng·h/mL
Cc1cc(-c2cn[nH]c2-c2cccc(OCc3cccc(C#N)c3)c2)cc(C)n1 |  | mouse, plasma | oral, 200 mg/kg | bioavailability | 47%
Cc1c(C(=O)O)ccc2c3n(nc12)[C@@H]1[C@H](C3)N(CC2CC2)[C@@]2(C(=O)Nc3cc(Cl)ccc32)[C@H]1c1cccc(Cl)c1F |  | FVB mouse, plasma | oral, 10 mg/kg, single dose | bioavailability | 79%
CCN1CCN(Cc2ccc(NC(=O)c3ccc(C)c(NC(=O)c4cncc(-c5cccs5)c4)c3)cc2C(F)(F)F)CC1 |  | mouse, plasma | intraperitoneal, 15 mg/kg, single dose | AUC(0-inf) | 1.75 µg·h/mL
Cc1cc2sc(N)nc2c2cccnc12 |  | female BALB/c mouse, plasma | intraperitoneal, 30 mg/kg, single dose | AUC(0-t) | 45500 ng·h/mL
CC1=NN(/C(=N/c2nnc(C)s2)Nc2ccc(C)c(C)c2)C(c2cc(F)c(F)c(F)c2)S1 (stereo not shown) |  | male CD-1 mouse, plasma | oral, 30 mg/kg | bioavailability | 13.4%
Nc1ccc(/N=N/c2cccc(F)c2F)c(N)n1 |  | male CD-1 mouse, plasma | intraperitoneal, 100 mg/kg | bioavailability | 261%
CCOc1ccc(N(C)S(=O)(=O)c2cc(Cl)sc2C(=O)Nc2cc(Cl)cc(C(=O)O)c2)cc1OC |  | male C57BL/6 mouse, plasma | intraperitoneal, 10 mg/kg | AUC(0-inf) | 6.1 µg·h/mL
CC(C)C[C@H](NC(=O)[C@@H]1COCCCCCC(=O)N2C[C@H](F)C[C@H]2C(=O)N1)C(=O)[C@@]1(C)CO1 |  | male BALB/c mouse, plasma | oral, 150 mg/kg | bioavailability | ~10%
CNC(=O)c1ccc(N2C(=S)N(c3ccc(C#N)c(C(F)(F)F)c3)C(=O)C2(C)C)cc1F |  | male C57BL/6 mouse, plasma | oral, 0.0215 mmol/kg | bioavailability | 45%
Cc1c(C(=O)O)ccc2c3n(nc12)[C@@H]1[C@H](C3)N(CC2CC2)[C@@]2(C(=O)Nc3cc(Cl)ccc32)[C@H]1c1cccc(Cl)c1F |  | female mouse, plasma | oral, 5 mg/kg | bioavailability | 119%
CN(C)C/C=C/C(=O)Nc1cc2c(Nc3ccc(F)c(Cl)c3)ncnc2cc1O[C@H]1CCOC1 | chemical stability | PBS | 250 µM, pH 7.4 | half-life | > 4.17 days
CN1CCN(C(=O)[C@H](CCCN[C@@H]2C[C@H]2c2ccc(F)cc2)NC(=O)c2ccc(-n3ccnn3)cc2)CC1 |  | CD-1 mouse, plasma | oral, 10 mg/kg | AUC(0-t) | 2.27 µM·h
